The subject of data set [1] is A-431. The data set is described as follows: Antiproliferative activity against human A431 cells assessed as cell growth inhibition after 72 hrs by MTT assay. The format is functional, cell-based. The following applies: A-431, 72 h. In short, it runs like this:
(§1)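 A431 or HaCaT cells seeded at 1x10⁴ cells/well, incubated 24 h, then exposed to 0.03-30 µM for 72 h at 37°C, 5% CO₂. MTT (5 mg/ml in PBS) for 4 h after a PBS wash, formazan dissolved in isopropanol, read at 405 nm. Viability expressed as % of untreated cells; IC₅₀ taken from at least three independent dose-response curves.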
(In general: Tetrazolium assays rely on reduction of a dye to a coloured formazan, in cell work by metabolically active cells.)

The test system of the next data set is HaCaT. Nature of the data set: Antiproliferative activity against human HaCaT cells assessed as cell growth inhibition after 72 hrs by MTT assay. The format is functional, cell-based. In outline:
as §1

Data set [2] deals with T1, Epidermal growth factor receptor (Homo sapiens, UniProt P00533). Nature of the data set: Inhibition of EGFR-TK in human A431 cell lysate assessed as reduction in EGF stimulated kinase activity at 20 uM after 60 mins using biotinylated peptide substrate by ELISA. The format is cell-free. The following applies: A-431. In outline:
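A431 cells seeded at 4x10⁶ per 100-mm dish and stimulated with EGF (100 nM) for 60 min with or without compound. Tyrosine kinase activity in lysates measured by direct colorimetric ELISA using a biotinylated peptide substrate and an anti-phosphotyrosine-HRP antibody.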

Data set [3] in a line: Antiproliferative activity against human HGF assessed as cell growth inhibition at 30 uM after 72 hrs by MTT assay. The following applies: HGF cells, read-out: GI. In outline: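 Gingival fibroblasts were grown from healthy-donor biopsies of permanent molars in DMEM/F12 with 10% FCS, then seeded at 1x10⁴ cells/well. After 24 h, cells were treated for 72 h at 37°C, 5% CO₂. Read-out was MTT with isopropanol solubilization at 405 nm, expressed as % of untreated cells.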

Data set [4] concerns the target T1, Epidermal growth factor receptor. Nature of the data set: Inhibition of EGFR-TK in human A431 cell lysate assessed as reduction in EGF stimulated kinase activity after 60 mins using biotinylated peptide substrate by ELISA. The format is cell-based, A-431. Background: An ELISA detects its analyte on a solid surface through an enzyme-linked reagent.
Data set [5] in a line: Chemical stability of the compound in phosphate buffer assessed as degradation at 2 uM at pH 7.2 after 0.5 to 24 hrs by HPLC analysis. The conditions noted are these: pH 7.2, 2 µM. The format is physicochemical. In outline: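 Test solutions (2 µM) made from a 1 mg/mL DMSO stock diluted into pH 7.2 phosphate buffer and held at 37°C. Aliquots analysed by HPLC with diode-array detection on a phenyl-hexyl column at 0, 0.5, 2, 4 and 24 h.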

For data set [6], the system named is A-431. Nature of the data set: Effect on total Akt levels in human A431 cells after 2 hrs by ELISA analysis. The format is cell-based. The conditions noted are these: a-431, 2 h.
The subject of data set [7] is A-431. Nature of the data set: Induction of apoptosis in human A431 cells assessed as DNA fragmentation at 2 uM after 24 hrs by ELISA analysis. The format is functional. In short, it runs like this:
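A431 cells seeded at 5x10³ cells/well, then exposed to compound for 24 h at 37°C, 5% CO₂. Nucleosomal DNA fragmentation in lysate supernatants quantified by sandwich ELISA with anti-histone-biotin and anti-DNA-peroxidase antibodies and ABTS substrate (20 min), read at 405 nm. Expressed as fold increase, treated over untreated absorbance.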

Data set [8] deals with T1, Epidermal growth factor receptor. The conditions noted are these: A-431, 10 uM.
Data set [9] shares this target. The following applies: A-431, 2 uM.

SMILES strings stand for the structures. Activity calls are given as the source filed them. No cut-off for these calls is given here.

T1 sequence (P00533 whole entry): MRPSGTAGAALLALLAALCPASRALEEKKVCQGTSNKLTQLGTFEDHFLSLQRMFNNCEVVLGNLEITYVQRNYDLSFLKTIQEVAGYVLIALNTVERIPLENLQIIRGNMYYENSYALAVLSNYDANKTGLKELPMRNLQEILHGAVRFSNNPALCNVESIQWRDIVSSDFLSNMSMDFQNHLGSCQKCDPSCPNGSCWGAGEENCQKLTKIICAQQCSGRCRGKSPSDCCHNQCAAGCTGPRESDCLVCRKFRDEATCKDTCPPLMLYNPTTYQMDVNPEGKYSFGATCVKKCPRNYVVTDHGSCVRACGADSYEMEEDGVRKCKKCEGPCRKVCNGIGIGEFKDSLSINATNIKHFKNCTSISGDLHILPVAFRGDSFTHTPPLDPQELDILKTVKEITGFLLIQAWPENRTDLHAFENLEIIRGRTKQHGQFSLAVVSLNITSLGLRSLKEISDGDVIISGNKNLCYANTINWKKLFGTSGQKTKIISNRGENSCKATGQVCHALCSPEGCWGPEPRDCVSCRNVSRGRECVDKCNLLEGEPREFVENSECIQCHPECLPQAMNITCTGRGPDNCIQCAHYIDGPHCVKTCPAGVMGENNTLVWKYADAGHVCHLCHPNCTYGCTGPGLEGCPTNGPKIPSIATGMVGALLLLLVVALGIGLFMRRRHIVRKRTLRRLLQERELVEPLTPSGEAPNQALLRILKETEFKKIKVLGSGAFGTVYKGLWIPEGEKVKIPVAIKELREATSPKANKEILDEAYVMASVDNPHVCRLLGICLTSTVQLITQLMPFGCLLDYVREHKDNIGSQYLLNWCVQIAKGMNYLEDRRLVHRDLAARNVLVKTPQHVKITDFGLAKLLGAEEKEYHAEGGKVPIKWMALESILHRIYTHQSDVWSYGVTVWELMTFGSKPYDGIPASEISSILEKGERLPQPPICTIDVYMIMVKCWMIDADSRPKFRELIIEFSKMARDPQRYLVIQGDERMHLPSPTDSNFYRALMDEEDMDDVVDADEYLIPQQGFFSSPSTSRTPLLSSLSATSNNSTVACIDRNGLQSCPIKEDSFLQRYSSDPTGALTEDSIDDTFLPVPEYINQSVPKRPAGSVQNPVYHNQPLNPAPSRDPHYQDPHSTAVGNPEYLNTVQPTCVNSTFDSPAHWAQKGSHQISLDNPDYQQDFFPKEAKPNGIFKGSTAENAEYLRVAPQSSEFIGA

For `O=C(CCN=C=S)Nc1ccc2ncnc(Nc3cccc(Br)c3)c2c1`, the IC50 – broadly, the point on the concentration scale where inhibition reaches its midpoint – was 17.1 µM with A-431 [1] and 18.9 µM with HaCaT. Moreover, the inhibition in data set [2] was < 50%.
For `S=C=Nc1ccc2ncnc(Nc3cccc(Br)c3)c2c1`, the IC50 amounted to 2.04 µM in the data set on A-431 [1], 2.62 µM in the data set with HaCaT and 0.88 µM in data set [4]. Moreover, in [3], the inhibition at 72 h, 30 µM was < 50%. Moreover, the Stability result in data set [5] was “Stable”. Moreover, the Activity result is recorded as “Non-toxic” in the data set with A-431 [6] and 40% in the data set with A-431 [7]. The inhibition in data set [8] worked out at 89%. Also, the inhibition result in [9] was “Active”.
As to `Nc1ccc2ncnc(Nc3cccc(Br)c3)c2c1`, the IC50 in the data set on A-431 [1] was 11.1 µM; in the data set with HaCaT, 14.3 µM. In data set [3], the inhibition at 72 h, 30 µM was < 50%.
Take `O=C(CCCCCCN=C=S)Nc1ccc2ncnc(Nc3cccc(Br)c3)c2c1`: the IC50 was 16.1 µM in the data set with A-431 [1] and 17.3 µM in the data set with HaCaT. Moreover, the inhibition in data set [2] was < 50%.
On to `O=C(CCCCCN=C=S)Nc1ccc2ncnc(Nc3cccc(Br)c3)c2c1`, for which the IC50 with A-431 [1] worked out at 14.4 µM; with HaCaT, 16.5 µM. In addition, in data set [3], the inhibition at 72 h, 30 µM is < 50%. Also, the inhibition in [2] is < 50%. In addition, in data set [5], the Stability entry was “Stable”.
With `C[S+]([O-])CCCCN=C=S` (centres undefined) [SULFORAPHANE], the IC50 in the data set on A-431 [1] turned out to be 15.8 µM; in [4] it was 9 µM.
Consider `CC[C@@]1(O)C(=O)OCc2c1cc1n(c2=O)Cc2cc3ccccc3nc2-1` [CAMPTOTHECIN], for which the Activity in the data set with A-431 [7] is reported as 65%.
For `O=C(CCCN=C=S)Nc1ccc2ncnc(Nc3cccc(Br)c3)c2c1`, the IC50 amounted to 17.1 µM with A-431 [1] and 16.3 µM in the data set on HaCaT. The inhibition at 72 h, 30 µM in data set [3] is < 50%. In data set [2], the inhibition is < 50%.
As to `O=C(CCCCN=C=S)Nc1ccc2ncnc(Nc3cccc(Br)c3)c2c1`, the IC50 with A-431 [1] turned out to be 16.3 µM; in the data set with HaCaT it was 18.2 µM. In data set [2], the inhibition is < 50%.
Take `C=CC(=O)Nc1ccc2ncnc(Nc3cccc(Br)c3)c2c1`: the Activity with A-431 [7] amounted to 48%.

These data come from ChEMBL document CHEMBL3808338, “Combined inhibition of the EGFR/AKT pathways by a novel conjugate of quinazoline with isothiocyanate” (Eur J Med Chem, 2016).
